Experimental data reported in ChEMBL document CHEMBL4130539, “Novel ureidopropanamide based N-formyl peptide receptor 2 (FPR2) agonists with potential application for central nervous system disorders characterized by neuroinflammation” (Eur J Med Chem, 2017).
Calls of active or inactive are those of the source. The rule behind the calls is not given here.

Experiments:
[1] = target: T1, N-formyl peptide receptor 2 (Homo sapiens) (UniProt P25090); experiment: Agonist activity at human FPR2 expressed in human HL60 cells assessed as induction of calcium mobilization relative to control; type: functional, cell-based
T1 sequence (whole entry): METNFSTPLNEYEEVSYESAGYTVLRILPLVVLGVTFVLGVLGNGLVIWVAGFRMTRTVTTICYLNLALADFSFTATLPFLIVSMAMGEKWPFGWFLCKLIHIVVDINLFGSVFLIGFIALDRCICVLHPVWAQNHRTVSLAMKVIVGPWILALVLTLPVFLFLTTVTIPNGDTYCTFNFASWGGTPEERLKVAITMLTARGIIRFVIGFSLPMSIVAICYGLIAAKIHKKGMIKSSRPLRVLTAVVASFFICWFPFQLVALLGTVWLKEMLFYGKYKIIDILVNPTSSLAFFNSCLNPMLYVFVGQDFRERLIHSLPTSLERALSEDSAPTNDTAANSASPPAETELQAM

[2] = Metabolic stability in rat liver microsomes assessed as parent compound remaining at 10 uM preincubated for 10 mins followed by NADPH addition measured after 30 mins by liquid chromatographic method; type: ADME, microsome; conditions: 0.5 h
[3] = target: T2, N-formyl peptide receptor 2 (Homo sapiens, UniProt P25090); experiment: Agonist activity at human FPR2 expressed in human HL60 cells assessed as induction of calcium mobilization; type: functional, cell-based
T2 sequence (P25090 whole entry): T1 sequence (whole entry)

[4] = target: T1, N-formyl peptide receptor 2 (Homo sapiens); experiment: Agonist activity at human FPR2 expressed in human HL60 cells assessed as induction of calcium mobilization measured every 5 secs for 240 secs by Fluo-4-AM dye based fluorometric method relative to WKYMVM; type: functional, cell-based
[5] = Half life in rat liver microsomes at 10 uM preincubated for 10 mins followed by NADPH addition by liquid chromatographic method; type: ADME, microsome
[6] = Intrinsic clearance in rat liver microsomes at 10 uM preincubated for 10 mins followed by NADPH addition by liquid chromatographic method; type: ADME, microsome
[7] = target: T2, N-formyl peptide receptor 2; experiment: Agonist activity at FPR2 in human neutrophils assessed as induction of calcium mobilization measured every 5 secs for 240 secs by Fluo-4-AM dye based fluorometric method; type: functional; conditions: read-out: EC50
[8] = target: T2, N-formyl peptide receptor 2; experiment: Agonist activity at human FPR2 expressed in human HL60 cells assessed as induction of calcium mobilization measured every 5 secs for 240 secs by Fluo-4-AM dye based fluorometric method; type: functional, cell-based; conditions: read-out: EC50
[9] = target: T3, fMet-Leu-Phe receptor (Homo sapiens) (UniProt P21462); experiment: Agonist activity at human FPR1 expressed in human HL60 cells assessed as induction of calcium mobilization measured every 5 secs for 240 secs by Fluo-4-AM dye based fluorometric method relative to fMLF; type: functional, cell-based
T3 sequence (whole entry): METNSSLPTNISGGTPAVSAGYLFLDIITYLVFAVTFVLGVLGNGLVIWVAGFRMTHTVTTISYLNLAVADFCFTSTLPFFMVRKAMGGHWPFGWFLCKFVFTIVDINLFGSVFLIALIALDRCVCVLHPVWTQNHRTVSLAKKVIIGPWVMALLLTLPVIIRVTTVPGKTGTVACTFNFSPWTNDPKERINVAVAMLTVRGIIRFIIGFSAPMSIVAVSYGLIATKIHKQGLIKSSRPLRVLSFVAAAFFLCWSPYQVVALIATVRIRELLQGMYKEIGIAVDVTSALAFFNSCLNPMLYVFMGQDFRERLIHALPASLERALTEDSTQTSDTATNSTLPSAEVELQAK

[10] = target: T1, N-formyl peptide receptor 2 (Homo sapiens); experiment: Agonist activity at FPR2 in human neutrophils assessed as induction of calcium mobilization measured every 5 secs for 240 secs by Fluo-4-AM dye based fluorometric method relative to fMLF
[11] = target: T4, fMet-Leu-Phe receptor (Homo sapiens, UniProt P21462); experiment: Agonist activity at human FPR1 expressed in human HL60 cells assessed as induction of calcium mobilization measured every 5 secs for 240 secs by Fluo-4-AM dye based fluorometric method; type: functional, cell-based; conditions: read-out: EC50
T4 sequence (P21462 whole entry): T3 sequence (whole entry)

[12] = target: T4, fMet-Leu-Phe receptor; experiment: Agonist activity at human FPR1 expressed in human HL60 cells assessed as induction of calcium mobilization; type: functional, cell-based
[13] = tested on: Microglia; experiment: Anti-inflammatory activity in Sprague-Dawley rat primary microglia cells assessed as inhibition of LPS-induced IL-1beta level up to 10 uM pretreated for 1 hr followed by LPS stimulation for 24 hrs by ELISA; type: functional, cell-based
Procedure, shortened: (§1)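 Primary microglia from cortices of 1–2-day-old Sprague-Dawley rats, shaken off mixed cultures at day 9 in vitro, >95% Iba-1/CD11b-positive, used 2 days after plating. Agonist added 1 h before LPS (E. coli 0111:B4, 100 ng/ml) for 24 h; WRW4 given 30 min before agonist where stated. Medium NO by Griess reaction (540 nm); TNF-α and IL-1β by ELISA. Data as % of vehicle-treated control.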

[14] = tested on: Microglia; experiment: Proinflammatory activity in Sprague-Dawley rat primary microglia cells assessed as induction of NO level up to 10 uM after 24 hrs by Griess reagent based assay; type: cell-based
Procedure, shortened: (§2)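 Rat primary cortical microglia (Sprague-Dawley pups, 1–2 days old, >95% Iba-1/CD11b-positive) given agonist without LPS for 24 h; WRW4 added 30 min before agonist where indicated. Supernatant NO measured with Griess reagent (540 nm, 10 min room temperature); TNF-α and IL-1β by ELISA. Values normalized to vehicle-treated cells (100%).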

[15] = tested on: Microglia; experiment: Anti-inflammatory activity in Sprague-Dawley rat primary microglia cells assessed as inhibition of LPS-induced TNFalpha level up to 10 uM pretreated for 1 hr followed by LPS stimulation for 24 hrs by ELISA; type: functional, cell-based; procedure, shortened: as §1
[16] = tested on: Microglia; experiment: Anti-inflammatory activity in Sprague-Dawley rat primary microglia cells assessed as inhibition of LPS-induced IL-1beta level up to 10 uM pretreated for 1 hr followed by LPS stimulation for 24 hrs in presence of FPR2 antagonist WRW4 by ELISA; type: functional, cell-based; procedure, shortened: as §1
[17] = tested on: Microglia; experiment: Proinflammatory activity in Sprague-Dawley rat primary microglia cells assessed as induction of TNFalpha level up to 10 uM after 24 hrs in presence of FPR2 antagonist WRW4 by ELISA; type: cell-based; procedure, shortened: as §2
[18] = tested on: Microglia; experiment: Cytotoxicity against Sprague-Dawley rat primary microglia cells assessed as cell death at 50 uM after 24 hrs by LDH assay; type: cell-based
[19] = tested on: Microglia; experiment: Cytoprotection against LPS-induced cell death in Sprague-Dawley rat primary microglia cells at 1 to 5 uM pretreated for 1 hr followed by LPS stimulation for 24 hrs by LDH assay; type: functional, cell-based
[20] = tested on: Microglia; experiment: Cytotoxicity against Sprague-Dawley rat primary microglia cells assessed as reduction in cell viability at 0.5 to 10 uM after 24 hrs by MTT assay; type: cell-based
[21] = tested on: Microglia; experiment: Cytotoxicity against Sprague-Dawley rat primary microglia cells assessed as cell death at 0.5 to 10 uM after 24 hrs by LDH assay; type: cell-based
[22] = Efflux ratio of apparent permeability in hCMEC/D3 cells at 5 to 10 uM after 2 hrs by UV-spectroscopic method; type: ADME, cell-based; conditions: human, hcmec/d3, 2 h
[23] = tested on: Microglia; experiment: Proinflammatory activity in Sprague-Dawley rat primary microglia cells assessed as induction of NO level up to 10 uM after 24 hrs in presence of FPR2 antagonist WRW4 by Griess reagent based assay; type: cell-based; procedure, shortened: as §2
[24] = tested on: Microglia; experiment: Proinflammatory activity in Sprague-Dawley rat primary microglia cells assessed as induction of IL-1beta level up to 10 uM after 24 hrs in presence of FPR2 antagonist WRW4 by ELISA; type: cell-based; procedure, shortened: as §2
[25] = tested on: Microglia; experiment: Proinflammatory activity in Sprague-Dawley rat primary microglia cells assessed as induction of TNFalpha level up to 10 uM after 24 hrs by ELISA; type: cell-based; procedure, shortened: as §2
[26] = tested on: Microglia; experiment: Cytoprotection against LPS-induced cell death in Sprague-Dawley rat primary microglia cells at 0.5 to 50 uM pretreated for 1 hr followed by LPS stimulation for 24 hrs by MTT assay; type: functional, cell-based
[27] = tested on: Microglia; experiment: Anti-inflammatory activity in Sprague-Dawley rat primary microglia cells assessed as inhibition of LPS-induced NO level up to 10 uM pretreated for 1 hr followed by LPS stimulation for 24 hrs by Griess reagent based assay; type: functional, cell-based; procedure, shortened: as §1
[28] = tested on: Microglia; experiment: Proinflammatory activity in Sprague-Dawley rat primary microglia cells assessed as induction of IL-1beta level up to 10 uM after 24 hrs by ELISA; type: cell-based; procedure, shortened: as §2

Compound	Stability [2]	Efficacy [4]	t1/2 [5]	Microsomal intrinsic clearance (CLint) [6]	EC50 [7]	EC50 [8]	Efficacy [9]	Efficacy [10]	EC50 [11]	other results
O=C(Nc1ccc([N+](=O)[O-])cc1)N[C@@H](Cc1c[nH]c2ccccc12)C(=O)NCC1(c2ccccc2)CC1	11%									Efficacy [1]: 60%; EC50 [3]: 7.6 µM
O=C(Nc1ccc([N+](=O)[O-])cc1)N[C@@H](Cc1cccnc1)C(=O)NCC1(c2ccccc2)CC1	51%	60%	1.83 h	6.3 µL/min/mg	0.73 µM	6.4 µM	125%	65%	0.85 µM	
COc1ccc(NC(=O)N[C@@H](Cc2c[nH]c3ccccc23)C(=O)NCC2(c3ccc(OC)cn3)CCCCC2)cc1	4%									EC50 [12]: 0.26 µM
O=C(Nc1ccc([N+](=O)[O-])cc1)N[C@H](Cc1cccnc1)C(=O)NCC1(c2ccccc2)CC1	45%	60%	1.65 h	7 µL/min/mg	0.12 µM	2.9 µM	145%	90%	1.5 µM	inhibition [13]: Active; Activity [14]: Non-Toxic; inhibition [15]: Active; inhibition [16]: inactive; Activity [17]: Non-Toxic; Activity [18]: Toxic; Activity [19]: Active; Activity [20]: Non-Toxic; Activity [21]: Non-Toxic; Ratio [22]: 3.7; Activity [23]: Non-Toxic; Activity [24]: Non-Toxic; Activity [25]: Non-Toxic; Activity [26]: inactive; inhibition [27]: inactive; Activity [28]: Non-Toxic
